Measured values as given in ChEMBL document CHEMBL2417474, “Synthesis, antiproliferative and anti-inflammatory activities of some novel 6-aryl-2-(p-(methanesulfonyl)phenyl)-4,5-dihydropyridazi-3(2H)-ones” (Eur J Med Chem, 2013).

Key:
Assay type in all cases: functional
[1] = test system: UACC-62; test: Growth inhibition of human UACC62 cells assessed as cell growth at 10 uM after 48 hrs by sulforhodamine B assay; conditions: UACC-62, 48 h, read-out: Activity
How it was run: (§1)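 Single-dose NCI screen. Tumor lines were cultured in medium with 5% fetal calf serum and 2 mM L-glutamine, preincubated 24 h, then given compound in DMSO. After 48 h continuous exposure, cell growth was estimated by sulforhodamine B protein assay.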

[2] = test system: BT-549; test: Growth inhibition of human BT549 cells after 48 hrs by sulforhodamine B assay; conditions: BT-549, 48 h; for CC50: read-out: LC50 (the source's name)
How it was run: (§2)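 NCI 60-cell-line panel grown in RPMI-type medium with 5% fetal calf serum and 2 mM L-glutamine. Cells preincubated 24 h, then exposed continuously for 48 h to compound in DMSO at 10^-4 to 10^-8 M (five 10-fold levels). Growth read by SRB protein stain. GI50 is the concentration giving a 50% reduction in net protein increase relative to control cells.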

[3] = test system: M14; test: Growth inhibition of human M14 cells after 48 hrs by sulforhodamine B assay; conditions: M14, 48 h; for CC50: read-out: LC50 (the source's name); how it was run: as §2
[4] = test system: DU-145; test: Growth inhibition of human DU145 cells assessed as cell growth at 10 uM after 48 hrs by sulforhodamine B assay; conditions: DU-145, 48 h, read-out: Activity
[5] = test system: OVCAR-4; test: Growth inhibition of human OVCAR4 cells after 48 hrs by sulforhodamine B assay; conditions: OVCAR-4, 48 h
How it was run: (§3)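 NCI 60-cell-line panel. Cells were grown in medium with 5% fetal calf serum and 2 mM L-glutamine, then preincubated 24 h in plates. Compounds were added from DMSO at five 10-fold concentrations from 100 to 0.01 µM and left on cells continuously for 48 h. Cell growth was read by sulforhodamine B protein stain. GI50 is the concentration that halves net protein increase relative to control cells.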

[6] = test system: NCI-H23; test: Growth inhibition of human NCI-H23 cells assessed as cell growth at 10 uM after 48 hrs by sulforhodamine B assay; conditions: NCI-H23, 48 h, read-out: Activity
[7] = test system: UO-31; test: Growth inhibition of human UO31 cells after 48 hrs by sulforhodamine B assay; conditions: UO-31, 48 h
How it was run: (§4)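 NCI 60-line panel. Cells were grown in medium with 5% fetal calf serum and 2 mM L-glutamine and preincubated 24 h in plates. Compound in DMSO was added at 10^-4 to 10^-8 M (five 10-fold levels), with continuous exposure for 48 h. Growth was read by SRB protein staining. GI50 is the concentration giving 50% reduction in net protein increase versus control cells.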

[8] = test system: MOLT-4; test: Growth inhibition of human MOLT4 cells assessed as cell growth at 10 uM after 48 hrs by sulforhodamine B assay; conditions: MOLT-4, 48 h, read-out: Activity
[9] = test system: T47D; test: Growth inhibition of human T47D cells assessed as cell growth at 10 uM after 48 hrs by sulforhodamine B assay; conditions: read-out: Activity; how it was run: as §1
[10] = test system: SNB-19; test: Growth inhibition of human SNB19 cells assessed as cell growth at 10 uM after 48 hrs by sulforhodamine B assay; conditions: SNB-19, 48 h, read-out: Activity
[11] = test system: UACC-62; test: Growth inhibition of human UACC62 cells after 48 hrs by sulforhodamine B assay; conditions: UACC-62, 48 h; how it was run: as §4
[12] = Growth inhibition of human NCI-ADR-RES cells after 48 hrs by sulforhodamine B assay; how it was run: as §3
[13] = test system: HOP-62; test: Growth inhibition of human HOP62 cells after 48 hrs by sulforhodamine B assay; conditions: HOP-62, 48 h; for CC50: read-out: LC50 (the source's name); how it was run: as §2
[14] = Growth inhibition of human EKVX cells after 48 hrs by sulforhodamine B assay; conditions: for CC50: read-out: LC50 (the source's name); how it was run: as §2
[15] = test system: T47D; test: Growth inhibition of human T47D cells after 48 hrs by sulforhodamine B assay; how it was run: as §4
[16] = test system: COLO 205; test: Growth inhibition of human COLO205 cells assessed as cell growth at 10 uM after 48 hrs by sulforhodamine B assay; conditions: COLO 205, 48 h, read-out: Activity
[17] = test system: A549; test: Growth inhibition of human A549/ATCC cells after 48 hrs by sulforhodamine B assay; conditions: A549, 48 h; for CC50: read-out: LC50 (the source's name); how it was run: as §2
[18] = test system: Malme-3M; test: Growth inhibition of human MALME-3M cells assessed as cell growth at 10 uM after 48 hrs by sulforhodamine B assay; conditions: read-out: Activity
[19] = test system: CCRF-CEM; test: Growth inhibition of human CCRF-CEM cells assessed as cell growth at 10 uM after 48 hrs by sulforhodamine B assay; conditions: read-out: Activity
[20] = test system: KM12; test: Growth inhibition of human KM12 cells after 48 hrs by sulforhodamine B assay; conditions: KM12, 48 h; how it was run: as §2
[21] = test system: UACC-257; test: Growth inhibition of human UACC257 cells assessed as cell growth at 10 uM after 48 hrs by sulforhodamine B assay; conditions: UACC-257, 48 h, read-out: Activity; how it was run: as §1
[22] = test system: SF-268; test: Growth inhibition of human SF268 cells assessed as cell growth at 10 uM after 48 hrs by sulforhodamine B assay; conditions: SF-268, 48 h, read-out: Activity
[23] = test system: MDA-MB-231; test: Growth inhibition of human MDA-MB-231 cells after 48 hrs by sulforhodamine B assay; conditions: MDA-MB-231, 48 h; how it was run: as §2
[24] = test system: ACHN; test: Growth inhibition of human ACHN cells assessed as cell growth at 10 uM after 48 hrs by sulforhodamine B assay; conditions: read-out: Activity
[25] = test system: UO-31; test: Growth inhibition of human UO31 cells assessed as cell growth at 10 uM after 48 hrs by sulforhodamine B assay; conditions: UO-31, 48 h, read-out: Activity; how it was run: as §1
[26] = test system: IGROV-1; test: Growth inhibition of human IGROV1 cells after 48 hrs by sulforhodamine B assay; conditions: IGROV-1, 48 h; how it was run: as §2
[27] = test system: HCT-116; test: Growth inhibition of human HCT116 cells after 48 hrs by sulforhodamine B assay; conditions: HCT-116, 48 h; how it was run: as §2
[28] = test system: NCI-H23; test: Growth inhibition of human NCI-H23 cells after 48 hrs by sulforhodamine B assay; conditions: NCI-H23, 48 h; for CC50: read-out: LC50 (the source's name); how it was run: as §3
[29] = test system: HL-60(TB); test: Growth inhibition of human HL-60(TB) cells after 48 hrs by sulforhodamine B assay; conditions: HL-60, 48 h; for CC50: read-out: LC50 (the source's name)
How it was run: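 Part of the NCI 60-cell-line panel. Cells were grown in 1640 medium with 5% fetal calf serum and 2 mM L-glutamine, then preincubated 24 h before compound was added. Compounds in DMSO were tested at five concentrations (100, 10, 1, 0.1, 0.01 µM) with 48 h continuous exposure. Read-out was SRB protein staining; GI50 is the concentration halving the net protein increase versus control.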

Cc1cc(O)ccc1C1=NN(c2ccc(S(C)(=O)=O)cc2)C(=O)CC1
growth at 10 µM [1]: 52.9% | GI50 [2]: 4.97 µM | TGI [2]: > 100 µM | CC50 [2]: > 100 µM | GI50 [3]: 3.85 µM | TGI [3]: > 100 µM | CC50 [3]: > 100 µM | growth at 10 µM [4]: 92.2% | GI50 [5]: 76.9 µM | LC50 [5]: > 100 µM | TGI [5]: > 100 µM | growth at 10 µM [6]: 32.9% | GI50 [7]: 14.8 µM | LC50 (concentration killing 50% of cells) [7]: > 100 µM | TGI [7]: > 100 µM | growth at 10 µM [8]: 52.7% | growth at 10 µM [9]: 84.8% | growth at 10 µM [10]: 78.2% | GI50 [11]: 4 µM | LC50 (50% net cell kill concentration) [11]: > 100 µM | TGI [11]: > 100 µM | GI50 [12]: 3.26 µM | LC50 [12]: > 100 µM | TGI [12]: > 100 µM | GI50 [13]: 9.07 µM | TGI [13]: > 100 µM | CC50 [13]: > 100 µM | GI50 [14]: 57.9 µM | TGI [14]: > 100 µM | CC50 [14]: > 100 µM | GI50 [15]: 20.2 µM | LC50 [15]: > 100 µM | TGI [15]: > 100 µM | growth at 10 µM [16]: 65.8% | GI50 [17]: 6.2 µM | TGI [17]: > 100 µM | CC50 [17]: > 100 µM | growth at 10 µM [18]: 52.7% | growth at 10 µM [19]: 69.7% | GI50 [20]: 4.22 µM | LC50 [20]: > 100 µM | TGI [20]: > 100 µM | growth at 10 µM [21]: 93% | growth at 10 µM [22]: 80.3% | GI50 [23]: 17.1 µM | LC50 [23]: > 100 µM | TGI [23]: > 100 µM | growth at 10 µM [24]: 79.7% | growth at 10 µM [25]: 48.8% | GI50 [26]: 7.13 µM | LC50 [26]: > 100 µM | TGI [26]: > 100 µM | GI50 [27]: 3.78 µM | LC50 (concentration killing 50% of cells) [27]: > 100 µM | TGI [27]: > 100 µM | GI50 [28]: 38.5 µM | TGI [28]: > 100 µM | CC50 [28]: > 100 µM | GI50 [29]: 3.52 µM | TGI [29]: 48.4 µM | CC50 [29]: > 100 µM

CCc1ccc(C2=NN(c3ccc(S(C)(=O)=O)cc3)C(=O)CC2)cc1
growth at 10 µM [1]: 38% | GI50 [2]: 0.96 µM | TGI [2]: 35.6 µM | CC50 [2]: > 100 µM | GI50 [3]: 0.63 µM | TGI [3]: > 100 µM | CC50 [3]: > 100 µM | growth at 10 µM [4]: 21.4% | GI50 [5]: 0.01 µM | LC50 [5]: > 100 µM | TGI [5]: > 100 µM | growth at 10 µM [6]: -4.83% | GI50 [7]: 5.23 µM | LC50 (concentration killing 50% of cells) [7]: > 100 µM | TGI [7]: > 100 µM | growth at 10 µM [8]: 15.3% | growth at 10 µM [9]: 41.4% | growth at 10 µM [10]: 51.5% | GI50 [11]: 0.78 µM | LC50 (50% net cell kill concentration) [11]: > 100 µM | TGI [11]: > 100 µM | GI50 [12]: 0.4 µM | LC50 [12]: > 100 µM | TGI [12]: 3.34 µM | GI50 [13]: 4.3 µM | TGI [13]: > 100 µM | CC50 [13]: > 100 µM | GI50 [14]: 4.19 µM | TGI [14]: 96.7 µM | CC50 [14]: > 100 µM | GI50 [15]: 4.4 µM | LC50 [15]: > 100 µM | TGI [15]: 93.3 µM | growth at 10 µM [16]: 22.5% | GI50 [17]: 0.91 µM | TGI [17]: > 100 µM | CC50 [17]: > 100 µM | growth at 10 µM [18]: 38.8% | growth at 10 µM [19]: 15.3% | GI50 [20]: 0.93 µM | LC50 [20]: > 100 µM | TGI [20]: > 100 µM | growth at 10 µM [21]: 59.1% | growth at 10 µM [22]: 42.8% | GI50 [23]: 3.46 µM | LC50 [23]: > 100 µM | TGI [23]: > 100 µM | growth at 10 µM [24]: 46% | growth at 10 µM [25]: 33.3% | GI50 [26]: 1.48 µM | LC50 [26]: > 100 µM | TGI [26]: 55.2 µM | GI50 [27]: 0.73 µM | LC50 (concentration killing 50% of cells) [27]: > 100 µM | TGI [27]: > 100 µM | GI50 [28]: 3.19 µM | TGI [28]: > 100 µM | CC50 [28]: > 100 µM | GI50 [29]: 1.2 µM | TGI [29]: 6.35 µM | CC50 [29]: > 100 µM

O=c1[nH]cc(F)c(=O)[nH]1 [FLUOROURACIL]
GI50 [2]: 10.6 µM | GI50 [3]: 0.98 µM | GI50 [5]: 4.43 µM | GI50 [7]: 1.42 µM | GI50 [11]: 0.52 µM | GI50 [12]: 0.31 µM | GI50 [13]: 0.39 µM | GI50 [14]: 61.8 µM | GI50 [15]: 8.12 µM | GI50 [17]: 0.18 µM | GI50 [20]: 0.21 µM | GI50 [23]: 6.6 µM | GI50 [26]: 1.22 µM | GI50 [27]: 0.22 µM | GI50 [28]: 0.33 µM | GI50 [29]: 2.3 µM
